Drawing on ChEMBL document CHEMBL1142695, “Discovery of functionally selective 7,8,9,10-tetrahydro-7,10-ethano-1,2,4-triazolo[3,4-a]phthalazines as GABA A receptor agonists at the alpha3 subunit” (J Med Chem, 2005), this text covers Ki and Efficacy for 17 compounds.

Common to all, as to format: cell-based
In experiment [1] the target is T1, GABA-A receptor; alpha-5/beta-3/gamma-2 (Homo sapiens, UniProt P18507+P28472+P31644).
T1 sequence (P18507 whole entry): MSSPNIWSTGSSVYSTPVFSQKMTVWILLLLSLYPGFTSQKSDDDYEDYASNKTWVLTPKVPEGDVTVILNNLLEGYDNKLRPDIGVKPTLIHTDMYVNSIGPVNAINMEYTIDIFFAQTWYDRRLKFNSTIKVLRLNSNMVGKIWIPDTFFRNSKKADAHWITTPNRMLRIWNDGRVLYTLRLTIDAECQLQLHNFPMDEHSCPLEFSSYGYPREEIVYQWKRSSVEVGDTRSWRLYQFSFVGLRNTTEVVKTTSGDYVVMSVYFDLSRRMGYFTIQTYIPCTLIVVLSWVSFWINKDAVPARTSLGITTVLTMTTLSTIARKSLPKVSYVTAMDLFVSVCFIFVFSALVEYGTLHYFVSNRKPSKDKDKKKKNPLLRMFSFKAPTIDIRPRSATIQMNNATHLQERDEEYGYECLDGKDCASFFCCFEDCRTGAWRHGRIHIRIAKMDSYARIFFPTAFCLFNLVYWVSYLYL
T1 sequence (P28472 whole entry): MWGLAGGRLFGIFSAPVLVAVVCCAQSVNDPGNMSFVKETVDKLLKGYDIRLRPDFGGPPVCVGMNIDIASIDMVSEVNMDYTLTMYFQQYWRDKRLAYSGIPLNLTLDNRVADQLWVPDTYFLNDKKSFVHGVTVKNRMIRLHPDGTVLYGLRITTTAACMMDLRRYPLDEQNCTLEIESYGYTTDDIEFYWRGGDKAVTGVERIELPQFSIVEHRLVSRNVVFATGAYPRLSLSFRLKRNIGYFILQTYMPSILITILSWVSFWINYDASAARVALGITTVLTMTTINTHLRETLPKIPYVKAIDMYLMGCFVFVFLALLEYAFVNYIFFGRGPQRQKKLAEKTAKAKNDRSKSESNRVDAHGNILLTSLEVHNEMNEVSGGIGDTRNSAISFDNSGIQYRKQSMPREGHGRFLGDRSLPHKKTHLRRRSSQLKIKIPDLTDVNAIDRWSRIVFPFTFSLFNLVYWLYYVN
T1 sequence (P31644 whole entry): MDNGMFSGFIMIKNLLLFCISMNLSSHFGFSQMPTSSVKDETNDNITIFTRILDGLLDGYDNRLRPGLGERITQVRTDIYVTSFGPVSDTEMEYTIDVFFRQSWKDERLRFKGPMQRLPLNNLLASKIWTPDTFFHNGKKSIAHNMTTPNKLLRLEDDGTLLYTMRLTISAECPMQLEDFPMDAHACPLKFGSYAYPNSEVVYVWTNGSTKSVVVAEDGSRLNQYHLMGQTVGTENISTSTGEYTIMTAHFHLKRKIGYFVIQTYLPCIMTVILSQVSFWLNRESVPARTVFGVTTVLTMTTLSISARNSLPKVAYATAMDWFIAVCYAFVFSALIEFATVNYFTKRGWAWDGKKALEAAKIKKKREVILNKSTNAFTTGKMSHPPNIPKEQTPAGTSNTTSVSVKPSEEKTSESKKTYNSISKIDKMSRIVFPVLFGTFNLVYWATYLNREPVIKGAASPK
Description: Inhibition of [3H]Ro-151788 binding to recombinant human gamma-aminobutyric-acid A receptor alpha-5-beta-3-gamma-2 subtype expressed in L (tk-) cells.

Experiment [2] addresses T2, GABA-A receptor; alpha-3/beta-3/gamma-2 (Homo sapiens, UniProt P18507+P28472+P34903).
T2 sequence (P18507 whole entry): T1 sequence (P18507 whole entry)
T2 sequence (P28472 whole entry): T1 sequence (P28472 whole entry)
T2 sequence (P34903 whole entry): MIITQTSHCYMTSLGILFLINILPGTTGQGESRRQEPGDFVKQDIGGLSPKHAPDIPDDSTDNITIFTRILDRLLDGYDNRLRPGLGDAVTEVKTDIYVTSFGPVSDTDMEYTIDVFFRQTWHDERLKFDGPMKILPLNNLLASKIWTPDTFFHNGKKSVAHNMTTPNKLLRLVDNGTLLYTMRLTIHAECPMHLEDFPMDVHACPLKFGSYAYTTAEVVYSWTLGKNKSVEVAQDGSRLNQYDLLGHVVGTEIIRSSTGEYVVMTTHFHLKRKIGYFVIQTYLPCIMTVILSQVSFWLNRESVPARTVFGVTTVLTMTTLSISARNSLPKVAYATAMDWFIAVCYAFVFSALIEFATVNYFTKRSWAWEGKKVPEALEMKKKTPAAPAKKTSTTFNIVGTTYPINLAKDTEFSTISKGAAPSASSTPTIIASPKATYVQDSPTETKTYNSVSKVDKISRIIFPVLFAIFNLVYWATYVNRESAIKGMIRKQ
Description: Inhibition of [3H]Ro-151788 binding to recombinant human gamma-aminobutyric-acid A receptor alpha-3-beta-3-gamma-2 subtype expressed in L (tk-) cells.

Experiment [3] has as its target T3, GABA-A receptor; alpha-1/beta-3/gamma-2 (Homo sapiens, UniProt P14867+P18507+P28472).
T3 sequence (P14867 whole entry): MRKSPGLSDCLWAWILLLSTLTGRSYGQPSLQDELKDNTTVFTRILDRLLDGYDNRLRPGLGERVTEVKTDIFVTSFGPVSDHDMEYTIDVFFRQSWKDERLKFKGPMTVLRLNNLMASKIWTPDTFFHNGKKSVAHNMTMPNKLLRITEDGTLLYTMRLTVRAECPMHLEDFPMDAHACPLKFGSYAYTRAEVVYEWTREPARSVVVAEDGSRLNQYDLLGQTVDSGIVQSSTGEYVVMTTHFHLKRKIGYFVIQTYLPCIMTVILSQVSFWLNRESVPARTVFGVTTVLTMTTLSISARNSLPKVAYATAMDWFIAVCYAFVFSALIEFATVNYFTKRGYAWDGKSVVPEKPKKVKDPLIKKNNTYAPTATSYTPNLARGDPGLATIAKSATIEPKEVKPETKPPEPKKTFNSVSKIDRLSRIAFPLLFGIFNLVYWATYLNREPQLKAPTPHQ
T3 sequence (P18507 whole entry): T1 sequence (P18507 whole entry)
T3 sequence (P28472 whole entry): T1 sequence (P28472 whole entry)
Description: Inhibition of [3H]Ro-151788 binding to recombinant human gamma-aminobutyric-acid A receptor alpha-1-beta-3-gamma-2 subtype expressed in L (tk-) cells.

In experiment [4] the target is GABA-A receptor; alpha-1/beta-3/gamma-2 (Homo sapiens) (UniProt P14867+P18507+P28472). Description: Efficacy was measured as modulation of the current in response to GABA at hGABA alpha-1-beta-3-gamma-2 receptor expressed in Xenopus oocytes. The following applies: Oocyte. The procedure, abridged: (§1)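 Two-electrode voltage clamp on Xenopus oocytes expressing each receptor combination. […] Value is percent increase or decrease of the EC20 GABA current.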

In experiment [5] the target is GABA-A receptor; alpha-3/beta-3/gamma-2 (Homo sapiens) (UniProt P18507+P28472+P34903). Kind of experiment: Efficacy was measured as modulation of the current in response to GABA at hGABA alpha-3-beta-3-gamma-2 receptor expressed in Xenopus oocytes. The settings on record: Oocyte. The procedure, abridged: as §1
Experiment [6] deals with T4, GABA-A receptor; alpha-2/beta-3/gamma-2 (Homo sapiens, UniProt P18507+P28472+P47869).
T4 sequence (P18507 whole entry): T1 sequence (P18507 whole entry)
T4 sequence (P28472 whole entry): T1 sequence (P28472 whole entry)
T4 sequence (P47869 whole entry): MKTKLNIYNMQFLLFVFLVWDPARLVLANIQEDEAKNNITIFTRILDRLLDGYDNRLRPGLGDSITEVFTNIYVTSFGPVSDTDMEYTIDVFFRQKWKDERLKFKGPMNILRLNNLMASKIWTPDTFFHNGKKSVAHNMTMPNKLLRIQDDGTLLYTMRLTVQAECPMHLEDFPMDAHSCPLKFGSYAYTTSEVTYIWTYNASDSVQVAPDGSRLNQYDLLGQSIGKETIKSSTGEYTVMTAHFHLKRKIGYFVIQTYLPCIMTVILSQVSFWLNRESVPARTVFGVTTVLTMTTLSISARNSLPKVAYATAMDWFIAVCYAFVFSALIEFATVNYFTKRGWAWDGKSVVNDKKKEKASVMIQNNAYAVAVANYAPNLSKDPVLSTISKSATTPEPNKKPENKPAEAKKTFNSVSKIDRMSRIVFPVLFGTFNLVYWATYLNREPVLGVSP
Description: Inhibition of [3H]Ro-151788 binding to recombinant human gamma-aminobutyric acid A receptor alpha-2-beta-3-gamma-2 subtype expressed in L (tk-) cells.

Take `Cc1cccnc1COc1nn2c(-c3ccccc3)nnc2c2c1C1CCC2CC1`: the Ki in experiment [1] stood at 0.46 nM; in experiment [2], 2.1 nM; in experiment [3], 9.8 nM; in experiment [6], 2 nM. Also, the results for the Efficacy in experiment [4] and in experiment [5] were 17% and 7%, respectively.
In the case of `Cc1cnc(COc2nn3c(-c4ccccc4)nnc3c3c2C2CCC3CC2)c(C)c1`, the inhibitory constant (Ki) in experiment [1] is 0.2 nM; in experiment [2], 0.71 nM; in experiment [3], 3.4 nM; in experiment [6] it was 3.4 nM. In addition, the Efficacy in experiment [4] was 34%; in experiment [5] it was -2%.
As to `Cc1ccc(COc2nn3c(-c4ccccc4)nnc3c3c2C2CCC3CC2)nc1`, the Ki in experiment [1] is 1.2 nM; in experiment [2], 15 nM; in experiment [3], 56 nM; in experiment [6] it was 17 nM. Besides, the Efficacy was determined as 100% in experiment [4] and 74% in experiment [5].
As to `Cc1ccnc(COc2nn3c(-c4ccccc4)nnc3c3c2C2CCC3CC2)c1`, the Ki was 2 nM in experiment [1], 18 nM in experiment [2], 93 nM in experiment [3] and 19 nM in experiment [6]. Also, the values for the Efficacy in experiment [4] and in experiment [5] were 41% and 33%, respectively.
Consider `c1ccc(-c2nnc3c4c(c(OCc5nccs5)nn23)C2CCC4CC2)cc1`, for which the inhibition constant (Ki) in experiment [1] was determined as 2.7 nM; in experiment [2] it was 18 nM; in experiment [3] it was 100 nM; in experiment [6], 35 nM. For the same compound, the Efficacy was found to be 84% in experiment [4] and 27% in experiment [5].
Take `CCCn1cnc(COc2nn3c(-c4ccccc4)nnc3c3c2C2CCC3CC2)n1`: the Ki in experiment [1] came out at 9 nM; in experiment [2], 40 nM; in experiment [3], 78 nM; in experiment [6], 50 nM. In addition, the Efficacy in experiment [5] was 83%.
Turning to `c1ccc(-c2nnc3c4c(c(OCc5ncc[nH]5)nn23)C2CCC4CC2)cc1`, the Ki is 0.87 nM in experiment [1], 6.7 nM in experiment [2], 53 nM in experiment [3] and 18 nM in experiment [6]. The Efficacy amounted to 35% in experiment [4] and 29% in experiment [5].
For `COc1cccc(-c2nnc3c4c(c(OCc5ccccn5)nn23)C2CCC4CC2)c1`, the Ki worked out at 6 nM in experiment [1], 29 nM in experiment [2], 140 nM in experiment [3] and 79 nM in experiment [6]. Also, the Efficacy was 51% in experiment [4] and 43% in experiment [5].
In the case of `c1ccc(-c2nnc3c4c(c(OCc5cccnc5)nn23)C2CCC4CC2)cc1`, the Ki in experiment [1] came out at 6.5 nM; in experiment [2], 25 nM; in experiment [3] it was 150 nM; in experiment [6] it was 68 nM. Further, the Efficacy in experiment [4] worked out at 51%; in experiment [5] it was 20%.
Turning to `COc1ccc(-c2nnc3c4c(c(OCc5ccccn5)nn23)C2CCC4CC2)cc1`, the inhibition constant Ki in experiment [1] amounted to 4.2 nM; in experiment [2], 52 nM; in experiment [3] it was 230 nM; in experiment [6], 74 nM. Besides, the Efficacy in experiment [4] is 14%; in experiment [5], 33%.
As for `OCCCCOc1nn2c(-c3ccccc3)nnc2c2c1C1CCC2CC1`, the inhibition constant Ki in experiment [1] turned out to be 8.5 nM; in experiment [2], 19 nM; in experiment [3], 71 nM; in experiment [6], 34 nM. Besides, the Efficacy in experiment [5] came to 20%.
In the case of `c1ccc(COc2cccnc2COc2nn3c(-c4ccccc4)nnc3c3c2C2CCC3CC2)cc1`, the inhibitory constant (Ki) in experiment [1] stood at 7 nM; in experiment [2], 20 nM; in experiment [3], 160 nM; in experiment [6], 100 nM. The results for the Efficacy in experiment [4] and in experiment [5] were 178% and 132%, respectively.
With `CCCn1ncnc1COc1nn2c(-c3ccccc3)nnc2c2c1C1CCC2CC1`, the Ki in experiment [1] is 0.19 nM; in experiment [2], 1.4 nM; in experiment [3] it was 0.9 nM; in experiment [6], 2.5 nM. Besides, the Efficacy is 41% in experiment [4] and 78% in experiment [5].
Turning to `COCCOc1cccnc1COc1nn2c(-c3ccccc3)nnc2c2c1C1CCC2CC1`, the Ki in experiment [1] was 0.5 nM; in experiment [2], 3.9 nM; in experiment [3], 13 nM; in experiment [6], 9.8 nM. The Efficacy in experiment [4] turned out to be 77%; in experiment [5], 97%.
On to `Cn1ncnc1COc1nn2c(-c3ccccc3)nnc2c2c1C1CCC2CC1`, for which the inhibition constant Ki was found to be 0.39 nM in experiment [1], 2.8 nM in experiment [2], 11 nM in experiment [3] and 5.2 nM in experiment [6]. For the same compound, in experiment [5], the Efficacy is 22%.
In the same order, the values of `COc1cccnc1COc1nn2c(-c3ccccc3)nnc2c2c1C1CCC2CC1` are 0.65 nM, 2.4 nM, 17 nM, 9.1 nM and 8%.
Taken in the same sequence, the figures for `Cc1ccnc(COc2nn3c(-c4ccccc4)nnc3c3c2C2CCC3CC2)c1C` were 1 nM, 1.7 nM, 11 nM, 4 nM and 17%.
